Structures are written as SMILES.

One assay concerns HeLa. Kind of assay: Antiproliferative activity against human HeLa cells after 48 hrs by MTT assay.
Details: not given
It is filed as functional, cell-based. The method in brief:
(§1)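 MTT read-out. Cells were seeded at 5 × 10^3 per well in DMEM or RPMI with 10% FBS and grown 24 h at 37 °C in CO2. Compound dilutions in medium, with vehicle control, were then added for 48 h. MTT (0.5 mg/mL in medium) was given for 4 h, formazan was dissolved in DMSO, and A570 was read. IC50 was taken from concentration–response curves as mean ± SD of three experiments run in triplicate.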
(Tetrazolium assays rely on reduction of a dye to a coloured formazan, in cell work by metabolically active cells.)
As usually defined, the IC50 is the concentration at which inhibition is half-maximal. Consider `COc1ccc(/C=C/C(=O)/C=C/c2cn(Cc3cccc(F)c3)c3ccccc23)cc1`, for which the IC50 was > 50 µM.
Consider `COc1cc(OC)c(/C=C/C(=O)/C=C/c2cn(Cc3ccc(C(F)(F)F)cc3)c3ccccc23)c(OC)c1`, for which the IC50 was > 50 µM.
On the same count and under the same terms, to `COc1cc(OC)c(OC)cc1/C=C/C(=O)/C=C/c1cn(Cc2ccccc2)c2ccccc12` belongs 50.1 µM.
Same read-out and setting: to `COc1cc(OC)c(OC)cc1/C=C/C(=O)/C=C/c1cn(Cc2ccc(C(F)(F)F)cc2)c2ccccc12` belongs 50.6 µM.
On the same count and under the same terms, the result for `COc1ccc(/C=C/C(=O)/C=C/c2c[nH]c3ccccc23)cc1OC` reads 6.44 µM; that for `COc1ccc(/C=C/C(=O)/C=C/c2cn(Cc3ccccc3)c3ccccc23)cc1`, > 50 µM; that for `COc1ccc(/C=C/C(=O)/C=C/c2cn(Cc3ccc(C(F)(F)F)cc3)c3ccccc23)cc1`, > 50 µM.

For another assay, the system named is PC-3. In words: Antiproliferative activity against human PC3 cells after 48 hrs by MTT assay. It counts as functional, cell-based. Particulars: PC-3, 48 h. Put shortly: as §1
As to `COc1ccc(/C=C/C(=O)/C=C/c2cn(Cc3cccc(F)c3)c3ccccc23)cc1`, the half-inhibitory concentration (IC50) was > 50 µM.
On the same count and under the same terms, the result for `COc1cc(OC)c(/C=C/C(=O)/C=C/c2cn(Cc3ccc(C(F)(F)F)cc3)c3ccccc23)c(OC)c1` reads > 50 µM; that for `COc1cc(OC)c(OC)cc1/C=C/C(=O)/C=C/c1cn(Cc2ccccc2)c2ccccc12`, > 50 µM.
Same read-out and setting: the result for `COc1cc(OC)c(OC)cc1/C=C/C(=O)/C=C/c1cn(Cc2ccc(C(F)(F)F)cc2)c2ccccc12` reads > 50 µM; that for `COc1ccc(/C=C/C(=O)/C=C/c2c[nH]c3ccccc23)cc1OC`, 5.52 µM; that for `COc1cc(OC)c(/C=C/C(=O)/C=C/c2c[nH]c3ccccc23)c(OC)c1`, 3.12 µM.
Same read-out and setting: the result for `COc1ccc(/C=C/C(=O)/C=C/c2cn(Cc3ccccc3)c3ccccc23)cc1` reads > 50 µM; that for `COc1ccc(/C=C/C(=O)/C=C/c2cn(Cc3ccc(C(F)(F)F)cc3)c3ccccc23)cc1`, > 50 µM.

Another assay concerns PC-3. Kind of assay: Potency index, ratio of curcumin IC50 to compound IC50 for human PC3 cells. It is filed as functional.
Details: not given
As to `COc1ccc(/C=C/C(=O)/C=C/c2c[nH]c3ccccc23)cc1OC`, the “Ratio IC50” value turned out to be 2.2.
Turning to `COc1cc(OC)c(/C=C/C(=O)/C=C/c2c[nH]c3ccccc23)c(OC)c1`, the “Ratio IC50” value was determined as 3.9.

The next assay has as its system HGC-27. In words: Antiproliferative activity against human HGC27 cells after 48 hrs by MTT assay. It counts as functional, cell-based. Conditions: HGC-27, 48 h. The method in brief:
as §1
As for `COc1ccc(/C=C/C(=O)/C=C/c2cn(Cc3cccc(F)c3)c3ccccc23)cc1`, the IC50 was > 50 µM.
Still for that read-out and setting: to `COc1cc(OC)c(/C=C/C(=O)/C=C/c2cn(Cc3ccc(C(F)(F)F)cc3)c3ccccc23)c(OC)c1` belongs > 50 µM.
Still for that read-out and setting: to `COc1cc(OC)c(OC)cc1/C=C/C(=O)/C=C/c1cn(Cc2ccccc2)c2ccccc12` belongs > 50 µM; to `COc1cc(OC)c(OC)cc1/C=C/C(=O)/C=C/c1cn(Cc2ccc(C(F)(F)F)cc2)c2ccccc12`, 40.1 µM.
Same read-out and setting: the result for `COc1ccc(/C=C/C(=O)/C=C/c2c[nH]c3ccccc23)cc1OC` reads 7.45 µM; that for `COc1ccc(/C=C/C(=O)/C=C/c2cn(Cc3ccccc3)c3ccccc23)cc1`, > 50 µM; that for `COc1ccc(/C=C/C(=O)/C=C/c2cn(Cc3ccc(C(F)(F)F)cc3)c3ccccc23)cc1`, > 50 µM.

The subject of a further assay is DU-145. Kind of assay: Potency index, ratio of curcumin IC50 to compound IC50 for human DU145 cells. It counts as functional.
Details: not given
Consider `COc1ccc(/C=C/C(=O)/C=C/c2c[nH]c3ccccc23)cc1OC`, for which the “Ratio IC50” value turned out to be 2.1.

The test system of the next assay is 4T1. Kind of assay: Antiproliferative activity against mouse 4T1 cells after 48 hrs by MTT assay. It is filed as functional, cell-based. Conditions: 4T1, 48 h. Put shortly: as §1
Consider `COc1ccc(/C=C/C(=O)/C=C/c2cn(Cc3cccc(F)c3)c3ccccc23)cc1`, for which the IC50 was > 50 µM.
On the same count and under the same terms, the result for `COc1cc(OC)c(/C=C/C(=O)/C=C/c2cn(Cc3ccc(C(F)(F)F)cc3)c3ccccc23)c(OC)c1` reads > 50 µM.
The same measure, in the same setting: to `COc1cc(OC)c(OC)cc1/C=C/C(=O)/C=C/c1cn(Cc2ccccc2)c2ccccc12` belongs 40.8 µM.
Still for that read-out and setting: to `COc1cc(OC)c(OC)cc1/C=C/C(=O)/C=C/c1cn(Cc2ccc(C(F)(F)F)cc2)c2ccccc12` belongs 25.9 µM; to `COc1ccc(/C=C/C(=O)/C=C/c2c[nH]c3ccccc23)cc1OC`, 21.9 µM.
`COc1cc(OC)c(/C=C/C(=O)/C=C/c2c[nH]c3ccccc23)c(OC)c1`: the half-inhibitory concentration (IC50) was 13.9 µM.
`COc1ccc(/C=C/C(=O)/C=C/c2cn(Cc3ccccc3)c3ccccc23)cc1` came in with a 50% inhibitory concentration (IC50) of 50.2 µM.
On the same count and under the same terms, to `COc1ccc(/C=C/C(=O)/C=C/c2cn(Cc3ccc(C(F)(F)F)cc3)c3ccccc23)cc1` belongs > 50 µM.

For another assay, the system named is MDA-MB-231. In words: Antiproliferative activity against human MDA-MB-231 cells after 48 hrs by MTT assay. It counts as functional, cell-based. Particulars: MDA-MB-231, 48 h. Put shortly: as §1
Consider `COc1ccc(/C=C/C(=O)/C=C/c2cn(Cc3cccc(F)c3)c3ccccc23)cc1`, for which the half-inhibitory concentration (IC50) is > 50 µM.
Same read-out and setting: to `COc1cc(OC)c(/C=C/C(=O)/C=C/c2cn(Cc3ccc(C(F)(F)F)cc3)c3ccccc23)c(OC)c1` belongs > 50 µM; to `COc1cc(OC)c(OC)cc1/C=C/C(=O)/C=C/c1cn(Cc2ccccc2)c2ccccc12`, > 50 µM; to `COc1cc(OC)c(OC)cc1/C=C/C(=O)/C=C/c1cn(Cc2ccc(C(F)(F)F)cc2)c2ccccc12`, > 50 µM.
Same read-out and setting: the result for `COc1ccc(/C=C/C(=O)/C=C/c2c[nH]c3ccccc23)cc1OC` reads 15.7 µM; that for `COc1cc(OC)c(/C=C/C(=O)/C=C/c2c[nH]c3ccccc23)c(OC)c1`, 46.4 µM.
Same read-out and setting: to `COc1ccc(/C=C/C(=O)/C=C/c2cn(Cc3ccccc3)c3ccccc23)cc1` belongs > 50 µM; to `COc1ccc(/C=C/C(=O)/C=C/c2cn(Cc3ccc(C(F)(F)F)cc3)c3ccccc23)cc1`, > 50 µM.

The test system of the next assay is BT-549. Kind of assay: Antiproliferative activity against human BT549 cells after 48 hrs by MTT assay. It counts as functional, cell-based. Conditions: BT-549, 48 h. Put shortly:
as §1
As for `COc1ccc(/C=C/C(=O)/C=C/c2cn(Cc3cccc(F)c3)c3ccccc23)cc1`, the IC50 is 40.4 µM.
For the compound `COc1cc(OC)c(/C=C/C(=O)/C=C/c2cn(Cc3ccc(C(F)(F)F)cc3)c3ccccc23)c(OC)c1`, the IC50 is > 50 µM.
Same read-out and setting: the result for `COc1cc(OC)c(OC)cc1/C=C/C(=O)/C=C/c1cn(Cc2ccccc2)c2ccccc12` reads 40.6 µM; that for `COc1cc(OC)c(OC)cc1/C=C/C(=O)/C=C/c1cn(Cc2ccc(C(F)(F)F)cc2)c2ccccc12`, 25.2 µM.
Still for that read-out and setting: the result for `COc1ccc(/C=C/C(=O)/C=C/c2c[nH]c3ccccc23)cc1OC` reads 4.69 µM.
On the same count and under the same terms, the result for `COc1cc(OC)c(/C=C/C(=O)/C=C/c2c[nH]c3ccccc23)c(OC)c1` reads 10.5 µM; that for `COc1ccc(/C=C/C(=O)/C=C/c2cn(Cc3ccccc3)c3ccccc23)cc1`, 40.1 µM.
Take `COc1ccc(/C=C/C(=O)/C=C/c2cn(Cc3ccc(C(F)(F)F)cc3)c3ccccc23)cc1`: the 50% inhibitory concentration (IC50) was > 50 µM.

For a further assay, the species on record is Sus scrofa. Kind of assay: Inhibition of porcine brain tubulin polymerization assessed as reduction in incorporation of fluorescent reporter at 10 uM by fluorescence based assay relative to control.
Details: not given
The method in brief: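 Cell-free mix contained porcine brain tubulin (2 mg/mL) in 80 mM PIPES pH 6.9 with 2.0 mM MgCl2, 0.5 mM EGTA, 1.0 mM GTP and glycerol, with or without compound. Polymerization was tracked as a time-dependent fluorescence rise from reporter incorporation (ex 360, em 440 nm), with nocodazole as positive control. Inhibition was scored versus the untreated control. For IC50, the concentration giving 50% inhibition of assembly was used.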
As a reminder, the inhibition is the relative decrease from the control value, in per cent. As for `COc1ccc(/C=C/C(=O)/C=C/c2c[nH]c3ccccc23)cc1OC`, the inhibition stood at 39.7%.

The next assay deals with MDA-MB-231. In words: Potency index, ratio of curcumin IC50 to compound IC50 for human MDA-MB-231 cells. It counts as functional.
Details: not given
In the case of `COc1ccc(/C=C/C(=O)/C=C/c2c[nH]c3ccccc23)cc1OC`, the “Ratio IC50” value turned out to be 1.
The same measure, in the same setting: to `COc1cc(OC)c(/C=C/C(=O)/C=C/c2c[nH]c3ccccc23)c(OC)c1` belongs 0.3.

The next assay deals with BT-549. In words: Potency index, ratio of curcumin IC50 to compound IC50 for human BT549 cells. It is filed as functional.
Details: not given
With `COc1ccc(/C=C/C(=O)/C=C/c2c[nH]c3ccccc23)cc1OC`, the “Ratio IC50” value is on record as 5.3.
On the same count and under the same terms, the result for `COc1cc(OC)c(/C=C/C(=O)/C=C/c2c[nH]c3ccccc23)c(OC)c1` reads 2.4.

For the next assay, the system named is DU-145. Kind of assay: Antiproliferative activity against human DU145 cells after 48 hrs by MTT assay. It is filed as functional, cell-based. Conditions: DU-145, 48 h. Put shortly:
as §1
Turning to `COc1ccc(/C=C/C(=O)/C=C/c2cn(Cc3cccc(F)c3)c3ccccc23)cc1`, the IC50 is > 50 µM.
On the same count and under the same terms, the result for `COc1cc(OC)c(/C=C/C(=O)/C=C/c2cn(Cc3ccc(C(F)(F)F)cc3)c3ccccc23)c(OC)c1` reads > 50 µM; that for `COc1cc(OC)c(OC)cc1/C=C/C(=O)/C=C/c1cn(Cc2ccccc2)c2ccccc12`, > 50 µM.
The same measure, in the same setting: to `COc1cc(OC)c(OC)cc1/C=C/C(=O)/C=C/c1cn(Cc2ccc(C(F)(F)F)cc2)c2ccccc12` belongs > 50 µM; to `COc1ccc(/C=C/C(=O)/C=C/c2c[nH]c3ccccc23)cc1OC`, 13.3 µM.
The same measure, in the same setting: to `COc1ccc(/C=C/C(=O)/C=C/c2cn(Cc3ccccc3)c3ccccc23)cc1` belongs > 50 µM; to `COc1ccc(/C=C/C(=O)/C=C/c2cn(Cc3ccc(C(F)(F)F)cc3)c3ccccc23)cc1`, > 50 µM.

Another assay concerns A549. Kind of assay: Antiproliferative activity against human A549 cells after 48 hrs by MTT assay. It counts as functional, cell-based. Conditions: A549, 48 h. The method in brief:
as §1
For the compound `COc1ccc(/C=C/C(=O)/C=C/c2cn(Cc3cccc(F)c3)c3ccccc23)cc1`, the IC50 is > 50 µM.
Still for that read-out and setting: to `COc1cc(OC)c(/C=C/C(=O)/C=C/c2cn(Cc3ccc(C(F)(F)F)cc3)c3ccccc23)c(OC)c1` belongs > 50 µM; to `COc1cc(OC)c(OC)cc1/C=C/C(=O)/C=C/c1cn(Cc2ccccc2)c2ccccc12`, > 50 µM.
On to `COc1cc(OC)c(OC)cc1/C=C/C(=O)/C=C/c1cn(Cc2ccc(C(F)(F)F)cc2)c2ccccc12`, for which the concentration for half-maximal inhibition (IC50) was > 50 µM.
Same read-out and setting: to `COc1ccc(/C=C/C(=O)/C=C/c2c[nH]c3ccccc23)cc1OC` belongs 30.2 µM; to `COc1ccc(/C=C/C(=O)/C=C/c2cn(Cc3ccccc3)c3ccccc23)cc1`, > 50 µM.
Same read-out and setting: the result for `COc1ccc(/C=C/C(=O)/C=C/c2cn(Cc3ccc(C(F)(F)F)cc3)c3ccccc23)cc1` reads > 50 µM.
